Assay results published in ChEMBL document CHEMBL1671716, “Antimicrobial susceptibility patterns for recent clinical isolates of anaerobic bacteria in South Korea” (2010).
≈ marks a conversion by molar mass, not a printed value.

Tested on: Bacteroides fragilis
Test: Antimicrobial activity against Bacteroides fragilis after 48 hrs by agar dilution method
Format: functional
Settings: not given
Procedure, shortened: (§1)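 MICs on clinical anaerobe isolates by the CLSI agar dilution method. Inoculum of 10^5 CFU applied with a Steers replicator. Plates incubated 48 h at 37°C in an anaerobic chamber.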

SMILES | MIC50 [µg/mL] | MIC90 [µg/mL]
CO[C@@]1(NC(=O)C2SC(=C(C(N)=O)C(=O)O)S2)C(=O)N2C(C(=O)O)=C(CSc3nnnn3C)CS[C@@H]21 (some centres undefined) [CEFOTETAN] | 8 (≈ 13.9 µM) | 64 (≈ 111 µM)

Tested on: Bacteroides thetaiotaomicron
Test: Antimicrobial activity against Bacteroides thetaiotaomicron after 48 hrs by agar dilution method
Format: functional
Settings: not given
Procedure, shortened: as §1

SMILES | MIC50 [µg/mL] | MIC90 [µg/mL]
CO[C@@]1(NC(=O)C2SC(=C(C(N)=O)C(=O)O)S2)C(=O)N2C(C(=O)O)=C(CSc3nnnn3C)CS[C@@H]21 (some centres undefined) [CEFOTETAN] | > 128 | > 128

Tested on: Bacteroides fragilis
Test: Antimicrobial activity against Bacteroides fragilis assessed as percent susceptible isolates after 48 hrs by agar dilution method
Format: functional
Settings: not given

SMILES | Activity [%]
CO[C@@]1(NC(=O)C2SC(=C(C(N)=O)C(=O)O)S2)C(=O)N2C(C(=O)O)=C(CSc3nnnn3C)CS[C@@H]21 (some centres undefined) [CEFOTETAN] | 71

Tested on: Bacteroides thetaiotaomicron
Test: Antimicrobial activity against Bacteroides thetaiotaomicron assessed as percent resistant isolates after 48 hrs by agar dilution method
Format: functional
Settings: not given
Procedure, shortened: (§2)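 CLSI agar dilution on recent Korean clinical anaerobe isolates. Inoculum 10^5 CFU per spot by replicator. Plates incubated in an anaerobic chamber at 37°C for 48 h. For piperacillin plus tazobactam, tazobactam was held constant at 4 μg/ml. Resistance and susceptibility rates derived from MICs.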

SMILES | Activity [%]
CO[C@@]1(NC(=O)C2SC(=C(C(N)=O)C(=O)O)S2)C(=O)N2C(C(=O)O)=C(CSc3nnnn3C)CS[C@@H]21 (some centres undefined) [CEFOTETAN] | 86

Tested on: Bacteroides caccae
Test: Antimicrobial activity against Bacteroides caccae assessed as percent resistant isolates after 48 hrs by agar dilution method
Format: functional
Settings: not given
Procedure, shortened: as §2

SMILES | Activity [%]
CO[C@@]1(NC(=O)C2SC(=C(C(N)=O)C(=O)O)S2)C(=O)N2C(C(=O)O)=C(CSc3nnnn3C)CS[C@@H]21 (some centres undefined) [CEFOTETAN] | 86

Tested on: Parabacteroides distasonis
Test: Antimicrobial activity against Bacteroides distasonis assessed as percent susceptible isolates after 48 hrs by agar dilution method
Format: functional
Settings: not given

SMILES | Activity [%]
CO[C@@]1(NC(=O)C2SC(=C(C(N)=O)C(=O)O)S2)C(=O)N2C(C(=O)O)=C(CSc3nnnn3C)CS[C@@H]21 (some centres undefined) [CEFOTETAN] | 89

Tested on: Parabacteroides distasonis
Test: Antimicrobial activity against Bacteroides distasonis assessed as percent resistant isolates after 48 hrs by agar dilution method
Format: functional
Settings: not given
Procedure, shortened: as §2

SMILES | Activity [%]
CO[C@@]1(NC(=O)C2SC(=C(C(N)=O)C(=O)O)S2)C(=O)N2C(C(=O)O)=C(CSc3nnnn3C)CS[C@@H]21 (some centres undefined) [CEFOTETAN] | 86

Tested on: Phocaeicola vulgatus
Test: Antimicrobial activity against Bacteroides vulgatus assessed as percent resistant isolates after 48 hrs by agar dilution method
Format: functional
Settings: not given
Procedure, shortened: as §2

SMILES | Activity [%]
CO[C@@]1(NC(=O)C2SC(=C(C(N)=O)C(=O)O)S2)C(=O)N2C(C(=O)O)=C(CSc3nnnn3C)CS[C@@H]21 (some centres undefined) [CEFOTETAN] | 86

Tested on: Bacteroides ovatus
Test: Antimicrobial activity against Bacteroides ovatus assessed as percent susceptible isolates after 48 hrs by agar dilution method
Format: functional
Settings: not given

SMILES | Activity [%]
CO[C@@]1(NC(=O)C2SC(=C(C(N)=O)C(=O)O)S2)C(=O)N2C(C(=O)O)=C(CSc3nnnn3C)CS[C@@H]21 (some centres undefined) [CEFOTETAN] | 89

Tested on: Bacteroides ovatus
Test: Antimicrobial activity against Bacteroides ovatus assessed as percent resistant isolates after 48 hrs by agar dilution method
Format: functional
Settings: not given
Procedure, shortened: as §2

SMILES | Activity [%]
CO[C@@]1(NC(=O)C2SC(=C(C(N)=O)C(=O)O)S2)C(=O)N2C(C(=O)O)=C(CSc3nnnn3C)CS[C@@H]21 (some centres undefined) [CEFOTETAN] | 86

Tested on: Prevotella buccae
Test: Antimicrobial activity against Prevotella buccae after 48 hrs by agar dilution method
Format: functional
Settings: Segatella buccae
Procedure, shortened: (§3)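 CLSI agar dilution (M11-A7); inoculum 10^5 CFU applied by replicator; plates incubated anaerobically 48 h at 37°C. For piperacillin-tazobactam, tazobactam held constant at 4 μg/ml.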

SMILES | MIC50 [µg/mL] | MIC90 [µg/mL]
CO[C@@]1(NC(=O)C2SC(=C(C(N)=O)C(=O)O)S2)C(=O)N2C(C(=O)O)=C(CSc3nnnn3C)CS[C@@H]21 (some centres undefined) [CEFOTETAN] | 4 (≈ 6.95 µM) | 64 (≈ 111 µM)

Tested on: Hoylesella oralis
Test: Antimicrobial activity against Prevotella oralis after 48 hrs by agar dilution method
Format: functional
Settings: not given
Procedure, shortened: as §3

SMILES | MIC50 [µg/mL] | MIC90 [µg/mL]
CO[C@@]1(NC(=O)C2SC(=C(C(N)=O)C(=O)O)S2)C(=O)N2C(C(=O)O)=C(CSc3nnnn3C)CS[C@@H]21 (some centres undefined) [CEFOTETAN] | 4 (≈ 6.95 µM) | 64 (≈ 111 µM)

Tested on: Prevotella intermedia
Test: Antimicrobial activity against Prevotella intermedia assessed as percent resistant isolates after 48 hrs by agar dilution method
Format: functional
Settings: not given
Procedure, shortened: as §2

SMILES | Activity [%]
CO[C@@]1(NC(=O)C2SC(=C(C(N)=O)C(=O)O)S2)C(=O)N2C(C(=O)O)=C(CSc3nnnn3C)CS[C@@H]21 (some centres undefined) [CEFOTETAN] | 0

Tested on: Prevotella bivia
Test: Antimicrobial activity against Prevotella bivia assessed as percent resistant isolates after 48 hrs by agar dilution method
Format: functional
Settings: not given
Procedure, shortened: as §2

SMILES | Activity [%]
CO[C@@]1(NC(=O)C2SC(=C(C(N)=O)C(=O)O)S2)C(=O)N2C(C(=O)O)=C(CSc3nnnn3C)CS[C@@H]21 (some centres undefined) [CEFOTETAN] | 17

Tested on: Prevotella buccae
Test: Antimicrobial activity against Prevotella buccae assessed as percent resistant isolates after 48 hrs by agar dilution method
Format: functional, Segatella buccae
Settings: not given
Procedure, shortened: as §2

SMILES | Activity [%]
CO[C@@]1(NC(=O)C2SC(=C(C(N)=O)C(=O)O)S2)C(=O)N2C(C(=O)O)=C(CSc3nnnn3C)CS[C@@H]21 (some centres undefined) [CEFOTETAN] | 17

Tested on: Hoylesella oralis
Test: Antimicrobial activity against Prevotella oralis assessed as percent susceptible isolates after 48 hrs by agar dilution method
Format: functional
Settings: not given
Procedure, shortened: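 CLSI agar dilution MIC testing of clinical isolates. 10^5 CFU spotted by replicator, plates incubated 48 h at 37°C in an anaerobic chamber. Susceptibility rates derived from the MICs.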

SMILES | Activity [%]
CO[C@@]1(NC(=O)C2SC(=C(C(N)=O)C(=O)O)S2)C(=O)N2C(C(=O)O)=C(CSc3nnnn3C)CS[C@@H]21 (some centres undefined) [CEFOTETAN] | 72

Tested on: Porphyromonas asaccharolytica
Test: Antimicrobial activity against Porphyromonas asaccharolytica after 48 hrs by agar dilution method
Format: functional
Settings: not given
Procedure, shortened: as §3

SMILES | MIC [µg/mL]
CO[C@@]1(NC(=O)C2SC(=C(C(N)=O)C(=O)O)S2)C(=O)N2C(C(=O)O)=C(CSc3nnnn3C)CS[C@@H]21 (some centres undefined) [CEFOTETAN] | 0.06 (≈ 0.104 µM)

Tested on: Fusobacterium varium
Test: Antimicrobial activity against Fusobacterium varium after 48 hrs by agar dilution method
Format: functional
Settings: not given
Procedure, shortened: as §3

SMILES | MIC [µg/mL]
CO[C@@]1(NC(=O)C2SC(=C(C(N)=O)C(=O)O)S2)C(=O)N2C(C(=O)O)=C(CSc3nnnn3C)CS[C@@H]21 (some centres undefined) [CEFOTETAN] | 0.06 (≈ 0.104 µM)

Tested on: Fusobacterium necrogenes
Test: Antimicrobial activity against Fusobacterium necrogenes after 48 hrs by agar dilution method
Format: functional
Settings: not given
Procedure, shortened: as §3

SMILES | MIC [µg/mL]
CO[C@@]1(NC(=O)C2SC(=C(C(N)=O)C(=O)O)S2)C(=O)N2C(C(=O)O)=C(CSc3nnnn3C)CS[C@@H]21 (some centres undefined) [CEFOTETAN] | 0.06 (≈ 0.104 µM)

Tested on: Fusobacterium nucleatum
Test: Antimicrobial activity against Fusobacterium nucleatum after 48 hrs by agar dilution method
Format: functional
Settings: not given
Procedure, shortened: as §3

SMILES | MIC [µg/mL]
CO[C@@]1(NC(=O)C2SC(=C(C(N)=O)C(=O)O)S2)C(=O)N2C(C(=O)O)=C(CSc3nnnn3C)CS[C@@H]21 (some centres undefined) [CEFOTETAN] | 0.06 (≈ 0.104 µM)

Tested on: Peptostreptococcus anaerobius
Test: Antimicrobial activity against Peptostreptococcus anaerobius after 48 hrs by agar dilution method
Format: functional
Settings: not given
Procedure, shortened: as §3

SMILES | MIC50 [µg/mL] | MIC90 [µg/mL]
CO[C@@]1(NC(=O)C2SC(=C(C(N)=O)C(=O)O)S2)C(=O)N2C(C(=O)O)=C(CSc3nnnn3C)CS[C@@H]21 (some centres undefined) [CEFOTETAN] | 4 (≈ 6.95 µM) | 64 (≈ 111 µM)

Tested on: Parvimonas micra
Test: Antimicrobial activity against Peptostreptococcus micros after 48 hrs by agar dilution method
Format: functional
Settings: not given
Procedure, shortened: as §3

SMILES | MIC50 [µg/mL] | MIC90 [µg/mL]
CO[C@@]1(NC(=O)C2SC(=C(C(N)=O)C(=O)O)S2)C(=O)N2C(C(=O)O)=C(CSc3nnnn3C)CS[C@@H]21 (some centres undefined) [CEFOTETAN] | 4 (≈ 6.95 µM) | 64 (≈ 111 µM)

Tested on: Peptostreptococcus anaerobius
Test: Antimicrobial activity against Peptostreptococcus anaerobius assessed as percent susceptible isolates after 48 hrs by agar dilution method
Format: functional
Settings: not given
Procedure, shortened: as §2

SMILES | Activity [%]
CO[C@@]1(NC(=O)C2SC(=C(C(N)=O)C(=O)O)S2)C(=O)N2C(C(=O)O)=C(CSc3nnnn3C)CS[C@@H]21 (some centres undefined) [CEFOTETAN] | 62
